{
  "source": "ChEMBL document CHEMBL1687750",
  "about": "“Nonclinical pharmacokinetics of oseltamivir and oseltamivir carboxylate in the central nervous system” (Antimicrob Agents Chemother, 2009)",
  "tested_on": "CCOC(=O)C1=C[C@@H](OC(CC)CC)[C@H](NC(C)=O)[C@@H](N)C1",
  "assay": "Activity of human MDR1-mediated drug permeability expressed in pig LLC-PK1 cells",
  "assay_type": "cell-based",
  "in_short": "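P-gp-transfected LLC-PK1 monolayers; 14C-labelled substrate (0.1 to 10 mM) plus Lucifer yellow added to the apical or basolateral donor side, ± elacridar 1 μM; 37°C, 5% CO2; acceptor sampled at 30 min and 1, 2, 3 h and counted by scintillation; Pe from the 3 h point, not corrected for marker flux; B-to-A/A-to-B ratio; three inserts per condition, mean.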",
  "data": [
    {"substance": "ATP-dependent translocase ABCB1 (Homo sapiens)", "values": [
      {"measurement": "Km", "value": 4.2, "unit": "mM"},
      {"measurement": "Vmax", "value": 0.000534, "unit": "µmol/min"}
    ]}
  ]
}
